Data set [1] deals with T1, Bile acid receptor (Homo sapiens, UniProt Q96RI1).
T1 sequence (Q96RI1 whole entry): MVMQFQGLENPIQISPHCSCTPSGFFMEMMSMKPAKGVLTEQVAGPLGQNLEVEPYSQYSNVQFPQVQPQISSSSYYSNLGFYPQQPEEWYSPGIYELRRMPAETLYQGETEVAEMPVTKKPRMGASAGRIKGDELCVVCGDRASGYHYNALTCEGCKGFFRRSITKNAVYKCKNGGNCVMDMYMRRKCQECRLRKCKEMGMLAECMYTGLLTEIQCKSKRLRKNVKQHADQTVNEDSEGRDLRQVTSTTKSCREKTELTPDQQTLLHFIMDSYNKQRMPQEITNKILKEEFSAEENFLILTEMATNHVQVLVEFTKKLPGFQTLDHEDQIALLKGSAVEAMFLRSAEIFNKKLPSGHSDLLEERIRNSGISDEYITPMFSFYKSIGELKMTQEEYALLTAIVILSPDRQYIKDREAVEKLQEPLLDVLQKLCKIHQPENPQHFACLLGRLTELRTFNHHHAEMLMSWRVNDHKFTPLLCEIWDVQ
The data set is described as follows: Agonist activity at human full length FXR expressed in HeLa cells cotransfected with pSG5-human RXR after 24 hrs by Dual-Glo luciferase reporter gene assay. It counts as cell-based.

Data set [2] in a line: Metabolic stability in Sprague-Dawley rat liver microsomes assessed as compound remaining at 10 uM after 15 mins by HPLC analysis. It counts as ADME. The conditions noted are these: read-out: Stability. The procedure, abridged:
(§1)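 Compound at 10 µM final, preincubated 5 min at 37 °C in 0.1 M phosphate buffer pH 7.4 with NADPH-regenerating system, then Sprague–Dawley rat liver microsomes added. Stopped with ice-cold methanol at 0, 15, 30, 60 min. Remaining parent quantified by phenyl-column HPLC (UV 330/254 nm) against an external calibration. Controls run without NADPH and with heat-inactivated microsomes.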

Data set [3] can be described thus: Cytotoxicity against human HepG2 cells assessed as cell proliferation at 5 uM after 48 hrs by WST-1 assay (Rvb =100%). The conditions noted are these: read-out: Activity. The data set is classed as cell-based. The essentials: (§2)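 HepG2 seeded at 3*10⁴ cells/well in 10% FCS DMEM; after 24 h switched to 1% charcoal-stripped FCS and exposed to compound for 48 h. Revlotron 100 µM as positive control; Zileuton 100 µM and DMEM/1% DMSO as negative controls. WST reagent for 45 min, absorbance 450/620 nm, untreated set to 100%. Triplicates, ≥4 repeats.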

The target in data set [4] is T2, Bile acid receptor (Homo sapiens) (UniProt Q96RI1).
T2 sequence (whole entry): T1 sequence (Q96RI1 whole entry)
The experiment in a line: Partial agonist activity at FXR in human HepG2 cells assessed as induction of BSEP gene expression at 0.1 uM after 24 hrs by qRT-PCR analysis (reference value: 100%). The data set is classed as cell-based. The essentials:
(§3)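 HepG2 (BSEP, SHP, OSTα) or HT-29 (IBABP) cells seeded at 2*10⁶/well, moved to MEM with 1% charcoal-stripped FCS for 24 h, then treated 24 h with 0.1 µM compound in 0.1% DMSO; CDCA 50 µM as reference. Total RNA extracted; qRT-PCR in duplicate, ≥4 independent experiments, comparative ΔΔCt quantification.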

Data set [5] is described as follows: Metabolic stability in Sprague-Dawley rat liver microsomes assessed as compound remaining at 10 uM after 60 mins by HPLC analysis. The data set is classed as ADME. The conditions noted are these: read-out: Stability. The essentials:
as §1

Data set [6] is described as follows: Cytotoxicity against human HepG2 cells assessed as cell proliferation at 10 uM after 48 hrs by WST-1 assay (Rvb =100%). The data set is classed as cell-based. Conditions: read-out: Activity. The procedure, abridged: as §2
The target in data set [7] is T2, Bile acid receptor (Homo sapiens). The data set is described as follows: Partial agonist activity at FXR in human HepG2 cells assessed as induction of SHP gene expression at 0.1 uM after 24 hrs by qRT-PCR analysis (reference value: 100%). It counts as cell-based. The procedure, abridged: as §3
Data set [8] can be described thus: Cytotoxicity against human HepG2 cells assessed as cell proliferation at 50 uM after 48 hrs by WST-1 assay (Rvb =100%). The data set is classed as cell-based. Conditions: read-out: Activity. The essentials: as §2
Data set [9] in a line: Metabolic stability in Sprague-Dawley rat liver microsomes assessed as compound remaining at 10 uM after 30 mins by HPLC analysis. The data set is classed as ADME. Conditions: read-out: Stability. The procedure, abridged: as §1
Data set [10] relates to HepG2. The experiment in a line: Cytotoxicity against human HepG2 cells at 10 uM after 48 hrs by LDH assay (reference value: 0%). It counts as cell-based. The conditions noted are these: hepg2, 48 h. The essentials:
(§4)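 HepG2 at 3*10⁴ cells/well, moved to 1% charcoal-stripped FCS medium after 24 h, then compound for 48 h. Triton X-100 (2%) added 2 h before reading as 100% lysis control; untreated = 0%. Supernatant mixed with LDH substrate for 20 min, absorbance 490 nm against 690 nm reference. Triplicates, ≥4 independent repeats.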

Data set [11] concerns the target T2, Bile acid receptor (Homo sapiens). The experiment in a line: Partial agonist activity at FXR in human HepG2 cells assessed as induction of OST-alpha gene expression at 0.1 uM after 24 hrs by qRT-PCR analysis (reference value: 100%). It counts as cell-based. The procedure, abridged:
as §3

Data set [12] has as its system HepG2. The experiment in a line: Cytotoxicity against human HepG2 cells at 50 uM after 48 hrs by LDH assay (reference value: 0%). It counts as cell-based. The conditions noted are these: hepg2, 48 h. The procedure, abridged: as §4
Data set [13] is described as follows: Solubility of the compound in 1% aqueous DMSO solution by HPLC analysis. The data set is classed as physicochemical.
Data set [14] is described as follows: Metabolic stability in Sprague-Dawley rat liver microsomes assessed as compound remaining at 10 uM by HPLC analysis. The data set is classed as ADME. Conditions: read-out: Stability. The essentials:
as §1

Data set [15] concerns the target T2, Bile acid receptor (Homo sapiens). The data set is described as follows: Partial agonist activity at FXR in human HT-29 cells assessed as induction of IBABP gene expression at 0.1 uM after 24 hrs by qRT-PCR analysis (reference value: 100%). The data set is classed as cell-based. The essentials: as §3
The test system of data set [16] is HepG2. The data set is described as follows: Cytotoxicity against human HepG2 cells at 5 uM after 48 hrs by LDH assay (reference value: 0%). The conditions noted are these: hepg2, 48 h. The data set is classed as cell-based. The essentials:
as §4

Data set [17] deals with T2, Bile acid receptor (Homo sapiens). The experiment in a line: Agonist activity at human full length FXR expressed in HeLa cells cotransfected with pSG5-human RXR at 30 uM after 24 hrs by Dual-Glo luciferase reporter gene assay. The data set is classed as cell-based. The essentials: (§5)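 HeLa cells, seeded 8,000/well 24 h ahead, calcium phosphate transfected with pcDNA3-hFXR (CMV), pSG5-hRXR, BSEP-promoter firefly luciferase and pRL-SV40 renilla control. Medium at 0.5% charcoal-stripped FCS; compound in 0.1% DMSO for 24 h. Dual-Glo firefly/renilla ratio, expressed relative to 3 µM GW4064. Triplicate wells, ≥3 independent runs.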

For data set [18] the target is unchanged. The experiment in a line: Antagonist activity at human full length FXR expressed in HeLa cells cotransfected with pSG5-human RXR at 30 uM after 24 hrs by Dual-Glo luciferase reporter gene assay. The data set is classed as cell-based.
Data set [19] has the same target. The data set is described as follows: Agonist activity at human full length FXR expressed in HeLa cells cotransfected with pSG5-human RXR at 50 uM after 24 hrs by Dual-Glo luciferase reporter gene assay. The data set is classed as cell-based. The essentials:
as §5

Data set [20] in a line: Solubility of the compound in 1% aqueous DMSO solution measured after 4 hrs by HPLC analysis. It counts as physicochemical.
The target of data set [21] is T2, Bile acid receptor (Homo sapiens). The data set is described as follows: Agonist activity at human full length FXR expressed in HeLa cells cotransfected with pSG5-human RXR at 10 uM after 24 hrs by Dual-Glo luciferase reporter gene assay. It counts as cell-based. The procedure, abridged:
as §5

Data set [22] has the same target. The experiment in a line: Antagonist activity at human full length FXR expressed in HeLa cells cotransfected with pSG5-human RXR at 10 uM after 24 hrs by Dual-Glo luciferase reporter gene assay. The data set is classed as cell-based.
Data set [23] has as its target T1, Bile acid receptor. The experiment in a line: Antagonist activity at human full length FXR expressed in HeLa cells cotransfected with pSG5-human RXR after 24 hrs by Dual-Glo luciferase reporter gene assay. The data set is classed as cell-based.

The structures appear in SMILES notation. Converted amounts (≈) assume the structure as drawn. The source made the active and inactive calls. No cut-off for these calls is given here.

On to `Brc1ccc(-c2nc(-c3ccccc3)no2)cc1`, for which the midpoint of the response on Bile acid receptor [1], the EC50, lay at 0.35 µM. This lies in the sub-micromolar range.

For `Cc1ccccc1-c1noc(-c2cccc(C(=O)O)c2)n1`, the remaining at 0.25 h, 10 µM in [2] worked out at 84.6%. Moreover, in [3], the viability at 48 h, 5 µM turned out to be 109%. In addition, the Activity in [4] came to 395%; in [7], 515%; in the data set with HepG2 [10] it was 0%; in [11], 339%; in the data set with HepG2 [12], 15%; in [15], 295%. The Activity with HepG2 [16] came out at 0%. Besides, in data set [5], the remaining at 1 h, 10 µM amounted to 53.9%. In addition, the viability at 48 h, 10 µM in data set [6] amounted to 87%. In data set [8], the viability at 48 h, 50 µM turned out to be 86%. For the same compound, in data set [9], the remaining at 0.5 h, 10 µM was 71.3%. Moreover, the half-maximal effective concentration (EC50) at Bile acid receptor [1] was determined as 0.0072 µM. Also, the solubility in data set [13] amounted to 33 µg/mL (≈ 118 µM). The remaining at 10 µM in data set [14] was found to be 99.4%.

`COc1ccc(-c2sc(-c3ccc(C)cc3)nc2O)cc1`: the outcome in data set [17] was inactive. Moreover, the inhibition entry in [18] is “inactive”.

For `CC(C)c1nc(-c2ccccc2)no1`, the Activity in data set [19] turned out to be 12.3%.

Turning to `c1ccc(-c2noc(-c3ccccc3)n2)cc1`, the EC50 on Bile acid receptor [1] came out at 0.53 µM.

Regarding `CCN(CC)c1ccc2cc(-c3nc(-c4ccccc4)no3)c(=O)oc2c1`, the EC50 at Bile acid receptor [1] was 0.46 µM. In addition, the solubility in data set [13] was determined as 10.1 µg/mL (≈ 27.9 µM). This compound also came in with a solubility at 4 h in [20] of 9.98 µg/mL (≈ 27.6 µM).

On Bile acid receptor [1], `COc1ccc(-c2nc(-c3ccccc3C)no2)cc1` gave an EC50 of 0.12 µM. This lies in the sub-micromolar range.

`Cc1ccc(-c2noc(-c3ccc(Cl)cc3)n2)cc1` showed an EC50 on Bile acid receptor [1] of 0.41 µM.

Compound `Cc1ccccc1-c1noc(-c2ccc(C(=O)O)cc2)n1` displayed an EC50 at Bile acid receptor [1] of 0.22 µM.

Regarding `Oc1ccc(-c2nc(-c3ccccc3)no2)cc1`, the outcome in data set [21] was inactive. For the same compound, in data set [22], the inhibition result was “inactive”.

As to `COc1ccc(-c2nc(-c3cccc(C(F)(F)F)c3)no2)cc1`, on Bile acid receptor [1], the response was half-maximal at 2.9 µM (EC50).

In the case of `COc1ccc(-c2nc(-c3ccccc3)no2)cc1`, the IC50 at Bile acid receptor [23] amounted to 16.4 µM. This counts as double-digit micromolar.

The values above are taken from ChEMBL document CHEMBL3588766 (Bioorg Med Chem, 2015).
